Screening results (PubChem BioAssay)
Sampled rows, rich in hits. Any-hit rate of the full collection: about 2.5%.
SIAE primary: human SIAE inhibition, primary screen | SIAE FP-Rh probe binding, fluorescence polarization | inhibition, % at 9.66 µM | 370,000 compounds, 0.69% hits;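 active = inhibition above a cutoff: mean of compounds within the control limits plus 3 SD of those, cut at about 17% in these data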;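 note: 0% = plate median of compound wells and 100% = probe without SIAE protein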
Target sequence (Q9HAT2 whole entry, looked up): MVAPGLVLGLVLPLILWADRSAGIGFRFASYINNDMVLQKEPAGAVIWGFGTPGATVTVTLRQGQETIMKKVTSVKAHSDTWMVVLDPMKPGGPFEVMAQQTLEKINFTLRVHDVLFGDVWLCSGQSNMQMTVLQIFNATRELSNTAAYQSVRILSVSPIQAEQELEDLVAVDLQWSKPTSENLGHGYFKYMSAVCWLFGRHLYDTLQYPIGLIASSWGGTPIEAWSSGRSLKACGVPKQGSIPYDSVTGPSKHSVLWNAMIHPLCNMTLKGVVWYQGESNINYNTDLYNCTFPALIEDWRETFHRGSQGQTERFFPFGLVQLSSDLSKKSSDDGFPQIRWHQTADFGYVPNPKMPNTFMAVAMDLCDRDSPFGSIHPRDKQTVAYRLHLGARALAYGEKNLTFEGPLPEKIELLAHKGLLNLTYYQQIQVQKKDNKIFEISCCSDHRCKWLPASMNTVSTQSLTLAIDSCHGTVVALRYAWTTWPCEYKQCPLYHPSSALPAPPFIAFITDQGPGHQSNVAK
TCR CD3 inh: human TCR-CD3 binding inhibition; 360,000 compounds, 0.37% hits; TAMRA-labeled TCR probe fluorescence, biochemical; inhibition, % at 9.4 µM; in the data active = inhibition above about 19%;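 note: recombinant mutant TCR 2C K166C tagged with TAMRA read by polarization; 0% = receptor in buffer alone and 100% = receptor with positive control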
PRMT1 inh: PRMT1 (human) inhibition, primary screen; 370,000 compounds, 1.3% hits; recombinant PRMT1, activity-based probe fluorescence polarization; inhibition, % at 2.79 µM; Q99873; AID 652257;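 active = inhibition above about 21% made by adding two undisclosed values, limit read from the data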
HTRA1 inh: HTRA1 (human) protease inhibition; Q92743; recombinant HTRA1, FP-rhodamine activity-based probe, fluorescence polarization; inhibition, % at 5.96 µM; 340,000 compounds, 0.5% hits; in the data active = inhibition above about 36%;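 note: 0% = enzyme with DMSO and 100% = wells lacking enzyme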
mABHD4 FP: inhibits mouse alpha/beta hydrolase domain 4 | 370,000 compounds, 0.54% hits | Q8VD66 | inhibition, % at 8.92 µM | purified mABHD4, FP-Rh probe fluorescence polarization;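 active = inhibition exceeding the mean over every tested compound plus 3 SD, cut at about 30% in these data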;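 note: 0% = plate median of compound wells and 100% = S159A mutant with DMSO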
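assay system = mABHD4 protein | compound dosing = single nominal dose of 8.92 µM, 0.89% DMSO final | read-out basis = percent inhibition of probe binding, normalized to plate controls | schedule = Enzyme–compound pre-incubation 45 min, then probe 60 min, both 25 °C | detection = fluorescence polarization, excitation 525 nm, emission 598 nm, BODIPY TMR filters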
PRMT1 inh conf: PRMT1 (human) inhibition, FP confirmation. 3,300 compounds, 42% hits. recombinant His-PRMT1, activity-based probe fluorescence polarization. inhibition, % at 2.79 µM. shares compounds with PRMT1 inh;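 active = mean inhibition across replicates above the hit cutoff derived for the earlier primary screen, cut at about 22% in these data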
An asterisk follows results filed as active; nt = no result given.

SMILES	SIAE primary	TCR CD3 inh	PRMT1 inh	HTRA1 inh	mABHD4 FP	PRMT1 inh conf
CC1CCN(C(=O)COC(=O)/C=C/c2ccc(Br)o2)CC1	3	-2	36*	14	6	11
COc1ccc2[nH]c(C)c(CCN(Cc3cccs3)C(=S)Nc3ccccc3)c2c1	3	-1	29*	10	9	11
O=c1ccnc(SCn2nnc3ccccc3c2=O)[nH]1	-1	-6	44*	-1	-6	0
COc1ccc2sc(C)[n+](C)c2c1	-1	-4	60*	-6	5	30*
CCOC1=C2CN(S(=O)(=O)c3ccc(C)cc3)[C@H](c3ccccc3)C[C@@H]2N(S(=O)(=O)c2ccccc2C)[C@H](c2ccccc2)C1	9	0	-2	nt	5	nt
CC1(C(=O)NS(=O)(=O)c2cccc(C#N)c2)CCN1C(=O)Cc1cc(F)ccc1F (stereo unspecified)	-7	5	2	nt	-5	nt
Nc1[nH]n(-c2ccccc2)c(=O)c1N=Nc1ccccc1	11	3	-1	25	26	nt
CC(C)C(=O)OCCCN1CCC2(CCC(c3ccccc3)CC2)C1=O (stereo unspecified)	1	nt	-1	nt	1	nt
O=C(/C=C/c1ccco1)Nc1ccccc1C(=O)Nc1cccc(C(=O)O)c1	0	1	25*	-13	-17	-2
O=C1C=C(NNC(=O)c2ccncc2)CC(c2ccccc2)C1 (stereo unspecified)	0	-4	63*	8	-1	2
O=S(=O)(NC1=NCCCCC1)c1cc(F)ccc1F	1	-7	2	2	5	nt
CCOC(=O)CC(=O)CSc1ncnc2c1nnn2-c1ccccc1	1	-9	64*	-2	13	92*
Cn1c(N)c(C(=O)COC(=O)C2Cc3ccccc3CN2S(C)(=O)=O)c(=O)n(C)c1=O (stereo unspecified)	0	1	-4	-1	-1	nt
Cc1c(C(=O)O)sc2nc(-c3cccs3)cc(C(F)(F)F)c12	-10	5	1	-22	-5	nt
Clc1nssc1=Nc1ccc(Br)cc1	10	4	72*	4	4	93*
COc1ccc(-c2csc(NC(C)=O)n2)cc1OC	-1	7	0	0	1	nt
CCOC(=O)C1CCN(c2nc(N)c3c(N)nc(SCC(=O)O)cc3c2C#N)CC1	-2	7	55*	15	26	26*
COc1cccc(/C=N/N2C(=O)CSC2=S)c1O	-7	10	38*	14	18	53*
NC(CSS(=O)(=O)O)=NCCC12CC3CC(CC(O)(C3)C1)C2	-3	5	41*	4	3	44*
CCOc1ccc(CN(C)C(=O)CNC(=O)C2CCCCC2)cc1OC	4	7	4	-5	1	nt
O=c1c2ccccc2sn1-c1ccccc1F	9	1	89*	1	4	96*
O=C(O)c1ccc(-n2c(-c3cc(-c4ccco4)[nH]n3)n[nH]c2=S)cc1	-4	17	49*	5	25	13
CSc1nnc(C)c(=O)n1COC(=O)/C=C/c1ccc2c(c1)OCO2	0	4	-3	-3	0	nt
O=C(NN=Cc1cc(Cl)ccc1[N+](=O)[O-])c1cccc2ccccc12	2	4	6	-2	-4	nt
CC(C(=O)Nc1ccc(O)cc1C(=O)O)N1C(=O)/C(=C\c2cccs2)SC1=S (stereo unspecified)	-3	2	58*	-18	12	28*
SMILES	SIAE primary	TCR CD3 inh	PRMT1 inh	HTRA1 inh	mABHD4 FP	PRMT1 inh conf
COc1cccc(-c2cc3nc(-c4ccco4)cc(N4CCN(C(C)=O)CC4)n3n2)c1	-16	nt	50*	nt	-3	16
C=CCN1C(=O)[C@@H](CC(=O)N2CCN(C(=O)C3CC3)CC2)[C@]2(C(=O)OC)CCCCC=C12	3	nt	0	nt	5	nt
Cc1ccc(CNC(=O)CSc2c3c(nc4ccc(Cl)cc24)CCCC3)o1	-6	-4	50*	-19	10	5
CN(C(=O)[C@@H](C1CC1)[C@@H](O)c1ccc(Cl)cc1)c1ccccc1	6	nt	0	nt	3	nt
Cc1cc(C)c(Cn2cnc(-c3ccc([N+](=O)[O-])cc3)c2)c(C)c1	1	-8	46*	-32	-11	-6
Cc1cc2nccc(-c3ccc(Cl)cc3Cl)n2n1	9	4	-2	2	0	nt
Cn1sc2ccccc2c1=O	11	-6	71*	2	13	77*
CC(=O)Nc1ccc(S(=O)(=O)NC(C)C(=O)NC(C)c2ccccc2)cc1 (stereo unspecified)	-3	5	44*	-3	2	55*
CC(=O)Nc1c(O)nc(SCC(=O)Nc2cccc(C)c2)[nH]c1=O	3	4	54*	-2	9	3
CC[N+]1(C)CCC(O)(/C=C/c2ccccc2)C(C(=O)/C=C/c2ccccc2)C1 (stereo unspecified)	0	-3	68*	-1	2	49*
CCOC(=O)C1CCCN(C2CC(=O)N(c3ccccc3)C2=O)C1 (stereo unspecified)	-2	-6	57*	-3	1	0
O=C(O)/C=C\C(=O)Nc1ccccc1C(=O)N1CCC(O)(c2ccc(Cl)cc2)CC1	4	0	29*	-7	5	-6
C[n+]1c(/C=C/c2ccc3c(c2)OCO3)ccc2ccccc21	0	0	2	1	5	nt
COc1ccc(-c2cc(-c3nnc(SCC(=O)Nc4nccs4)n3N)[nH]n2)cc1	-6	nt	-6	nt	-4	nt
O=C(CSc1nc2nc(-c3cccs3)cc(C(F)(F)F)c2c(=O)[nH]1)C(F)(F)F	4	2	58*	-6	-2	84*
N#Cc1cc2c([nH]c1=S)CCCCCC2	0	1	26*	-2	-6	12
CNC(C)C(=O)NC(C(=O)N1CCCC1C(=O)Nc1cccc2ncccc12)C(C)C (stereo unspecified)	0	nt	-4	nt	-3	nt
CN(C)S(=O)(=O)c1cccc(-n2sc3ccccc3c2=O)c1	-16	6	102*	-9	-41	95*
CSS(=O)(=O)c1cccc2cccnc12	8	3	92*	nt	4	96*
N#CC(C#N)=Cc1c(N2CCN(c3ccccc3)CC2)nc2ccccn2c1=O	1	7	0	0	-5	nt
COc1cc(NC(=O)C2CCN(S(=O)(=O)c3ccc4[nH]c(=O)oc4c3)CC2)cc(OC)c1	10	0	1	-8	2	nt
COc1cc(OC)cc(C(=O)NCCCCc2ccccc2)c1	-3	-6	-2	-6	-5	nt
COC(=O)[C@]12C[C@H](CC(=O)NCc3cccc4ccccc34)C(=O)N(Cc3ccco3)C1=C[C@H](C1CCCC1)O[C@@H]2C	-5	nt	-2	nt	-12	nt
Cc1ccc(Nc2c(F)cccc2Cl)c(CC(=O)O)c1	2	nt	-5	nt	2	nt
CC(C)C[C@H]1COc2cc(Br)ccc2S(=O)(=O)N1Cc1cn(CCC2OCCCO2)nn1	3	nt	-1	nt	4	nt
COc1ccccc1NC(=S)N(CCCN1CCOCC1)Cc1cn(C)c2ccccc12	2	-7	1	-4	1	nt
